CXCR6 block – CXCR6 receptor inhibitors, primary screen, cell-based, beta-arrestin, luminescence, CHO-K1 PathHunter, 1536-well; C-X-C chemokine receptor type 6 (Homo sapiens), O00574; inhibition, % at 20 µM; hit rate 0.36% among 360,000; in the data active means inhibition above about 34%, passing the limit was not always enough;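 further: antagonist mode with CXCL16 agonist at 10 nM final; 0% = 10 nM CXCL16 with DMSO and 100% = unstimulated wells without agonist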
APJ antag – antagonists of human apelin receptor APJ, primary screen, CHO-K1 cells, beta-arrestin complementation, luminescence. P35414. hit rate 0.32% among 330,000. inhibition, % at 20 µM. AID 2521, 2010;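 active means inhibition above about 40% at 20 µM, limit read from the data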;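 further: cells challenged with 10 nM apelin-13 agonist together with compound; plate controls were apelin-13 plus DMSO wells for no effect and DMSO wells lacking apelin-13 for full effect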
EBI2 block – EBI2 receptor antagonists, beta-arrestin recruitment, primary screen, cell-based, luminescence, 7a,25-OHC stimulation, uHTS | G-protein coupled receptor 183 (Homo sapiens), P32249 | 7a,25-OHC stimulated | inhibition, % at 5 µM | hit rate 0.81% among 360,000; in the data active means inhibition above about 38%;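 further: enzyme fragment complementation signal reports receptor beta-arrestin coupling in cells; 0% = agonist plus DMSO wells and 100% = wells without agonist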
Target sequence (P32249 whole entry, looked up, the tested form may be a part): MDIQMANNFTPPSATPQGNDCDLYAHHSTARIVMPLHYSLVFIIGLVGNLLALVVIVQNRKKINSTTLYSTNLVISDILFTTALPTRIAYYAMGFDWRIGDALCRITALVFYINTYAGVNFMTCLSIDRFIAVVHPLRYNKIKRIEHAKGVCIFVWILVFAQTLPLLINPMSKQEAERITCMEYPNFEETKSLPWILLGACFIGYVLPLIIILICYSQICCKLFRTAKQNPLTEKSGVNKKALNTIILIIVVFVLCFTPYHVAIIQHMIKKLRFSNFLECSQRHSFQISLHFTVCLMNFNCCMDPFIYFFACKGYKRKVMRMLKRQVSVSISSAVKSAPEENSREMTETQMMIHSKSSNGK
CCR6 antagonist – CCR6 receptor antagonists, primary screen, cell-based, CHO-K1, luminescence, beta-arrestin, uHTS | CHO-K1 CCR6 PathHunter beta-arrestin, CCL20-stimulated | inhibition, % at 20 µM | hit rate 0.49% among 340,000 | C-C chemokine receptor type 6 (Homo sapiens), P51684;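 active means compounds whose inhibition of the agonist-driven luminescence signal at 20 µM reaches about 50%, limit read from the data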;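 further: cells stimulated with CCL20 at 14 nM final; plate controls were DMSO with CCL20 for no effect and DMSO without agonist for full effect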
Target sequence (P51684 whole entry, looked up): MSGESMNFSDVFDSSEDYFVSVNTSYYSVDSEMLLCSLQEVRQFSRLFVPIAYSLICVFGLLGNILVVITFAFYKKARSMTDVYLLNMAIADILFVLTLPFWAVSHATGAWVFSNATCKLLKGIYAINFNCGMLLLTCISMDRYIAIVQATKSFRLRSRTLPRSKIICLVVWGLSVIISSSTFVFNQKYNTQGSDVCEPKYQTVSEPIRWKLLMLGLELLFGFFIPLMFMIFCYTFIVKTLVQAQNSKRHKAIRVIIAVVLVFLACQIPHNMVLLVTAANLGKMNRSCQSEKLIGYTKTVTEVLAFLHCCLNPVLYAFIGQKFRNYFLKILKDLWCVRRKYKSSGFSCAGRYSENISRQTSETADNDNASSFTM
APJ agonist – agonists of human apelin receptor APJ, primary screen, CHO-K1 cells, PathHunter beta-arrestin, luminescence; 0% DMSO wells, 100% apelin; activation, % at 20 µM; hit rate 0.11% among 330,000; AID 2520, 2010;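 active means activation more than six SD over the plate average, tested at 20 µM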;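 further: 0% = DMSO alone and 100% = apelin-13 at 10 nM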
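Material: engineered CHO-K1 APJ arrestin reporter cells; amount: 1000 CHO-K1 reporter cells seeded per well; incubation: compound stimulation 90 min at 25 °C, detection 60 min; signal: luminescent beta-gal fragment complementation, chemiluminescent substrate; read-out basis: APJ agonist activity; controls: DMSO-only wells as negative, 10 nM Apelin-13 as positive control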
EBI2 antag conf – EBI2 antagonist hit retest, beta-arrestin, confirmation, cell-based, single concentration, luminescence, 7a,25-OHC stimulation. inhibition, % at 5 µM. 7a,25-OHC antagonism. hit rate 29% among 2,400. shares compounds with EBI2 block;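 active means inhibition of at least 50%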
EBI2 ag – EBI2 agonist activity of antagonist hits, confirmation, counter-screen for EBI2 antagonist project, cell-based, single concentration, agonist mode, luminescence | shares compounds with EBI2 block | EBI2-expressing cells, 60 min; 0% vehicle, 100% 7α,25-dihydroxycholesterol control | activation, % at 5 µM | 2,400 tested, under 10 active | AID 652000, 2013;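 active means activation of at least 50%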
bGal cs – E. coli beta-galactosidase enzyme inhibition, confirmation, counter-screen for EBI2 antagonist project, biochemical, luminescence, single concentration. shares compounds with EBI2 block. purified beta-galactosidase, luminescent Galacton Star, 15 min. inhibition, % at 5 µM. hit rate 1% among 2,400. AID 652176, 2013;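 active means replicate-average signal at least 3 plate SD below neutral wells, shown as high inhibition, flagging enzyme-inhibiting false positives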;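 further: 0% = DMSO wells with enzyme and 100% = wells lacking enzyme; higher means stronger loss of beta-gal luminescence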
The depositor's hits bear a star; nt = no result shown. Most compounds without a hit are left out; they make up all but 1.5% or so of the library.

SMILES	CXCR6 block	APJ antag	EBI2 block	CCR6 antagonist	APJ agonist	EBI2 antag conf	EBI2 ag	bGal cs
CCOC(=O)Nc1ccc2c(CN3CCN(S(=O)(=O)c4ccccc4F)CC3)cc(=O)oc2c1	3.0	13.4	-7.5	2.6	6.0	nt	nt	nt
CCS(=O)(=O)N1Cc2ccccc2CC1C(=O)NCCc1c[nH]c2ccccc12 (stereo unspecified)	16.1	0.0	44.4*	5.2	1.0	18.1	0.6	2.5
CC1CCCN(S(=O)(=O)c2ccc(NC(=O)CNC3CCCC3)cc2)C1 (stereo unspecified)	-1.1	8.7	-7.7	14.6	-2.8	nt	nt	nt
CC1CCc2c(sc3ncnc(NCCCOC(C)C)c23)C1 (stereo unspecified)	-13.6	-9.2	45.0*	20.4	2.4	33.1	0.5	1.1
COc1ccc(/C=N/NC(=O)CC#N)cc1Oc1nc(Cl)ncc1F	2.8	9.7	-15.5	0.3	-3.6	nt	nt	nt
O=C(/C=C/c1ccc(Cl)cc1Cl)N1CCN(c2ccc([N+](=O)[O-])c(N3CCOCC3)c2)CC1	4.1	-7.0	60.6*	18.1	-3.9	15.0	1.2	7.3
Cc1ccc([N+](=O)[O-])cc1N=C1C(=O)Nc2ccccc21	37.0	36.1	15.0	47.2	-10.7	nt	nt	nt
CCCCn1nnnc1C(c1cccs1)N1CCN(C/C=C/c2ccccc2)CC1 (stereo unspecified)	6.5	nt	43.7*	nt	nt	8.7	1.2	6.4
CNc1ccc(-c2cccc(C(=O)N3CCOCC3)c2)cn1	-3.9	nt	-5.8	nt	nt	nt	nt	nt
CSCc1ccc(C(=O)NCc2ccc(C)cc2)cc1	5.7	-2.7	63.5*	11.2	-3.0	35.9	0.3	-11.6
OC[C@@H]1CN(Cc2ccccc2)C[C@H](n2cnc3c(NC4CC4)ncnc32)O1	6.2	nt	24.4	nt	nt	nt	nt	nt
CC(=O)Nc1c(Cl)c(Cl)c2c(c1Cl)C(=O)c1cc(Cl)ccc1-2	-4.8	nt	-17.9	-19.6	nt	nt	nt	nt
COCCN(CC(=O)Nc1cccc(C)c1C)C(=O)c1oc2ccccc2c1C	1.3	-2.1	5.6	9.2	-2.6	nt	nt	nt
CCN1CCN(C(=O)NC2CC(=O)N(c3ccc(OC)cc3)C2)CC1 (stereo unspecified)	-2.8	-0.5	-2.6	6.0	-0.2	nt	nt	nt
COc1cccc(OC)c1C(=O)N1CCN(C(=O)c2ccc(-c3ccccc3)cc2)CC1	2.0	-2.8	78.5*	6.5	0.3	23.3	0.0	-13.8
CS(=O)(=O)N1CCN(C(=O)c2ccc(-c3ccccc3)cc2)CC1	-7.2	10.1	69.6*	7.5	-4.0	30.0	1.9	5.7
CCOc1ccc(S(=O)(=O)N2CCC(C(=O)N3CCN(c4ccccc4F)CC3)CC2)cc1C	0.4	-32.9	15.9	21.0	6.2	nt	nt	nt
CCCCCCSc1ccc(-c2nc3cc(C)ccn3c2NC2CCCCC2)cc1	25.9	-21.1	14.5	18.5	-1.4	nt	nt	nt
COc1ccc(NC(=O)N2CCN(c3ccc([N+](=O)[O-])cc3)CC2)cc1	-8.1	2.3	62.3*	-4.4	-2.5	40.6	2.1	10.7
Cc1ccc(/C=N/NC(=O)CNC(=O)c2ccc(S(=O)(=O)N(C)C)cc2)cc1	-3.1	-2.9	45.5*	1.5	-0.7	29.5	0.5	7.4
CCS(=O)(=O)N1CCN(C(=O)c2ccc(-c3ccccc3)cc2)CC1	1.0	8.3	83.4*	-22.8	1.5	56.4*	-0.1	-23.5
FC(F)(F)c1cnc(N2CCC(=NOCc3ccc(Cl)cc3)CC2)c(Cl)c1	5.8	11.9	53.8*	29.8	-0.4	6.7	-0.2	8.3
O=C(NCc1ccco1)Nc1cccc(-c2ccccc2)c1	-0.5	nt	2.4	8.6	nt	nt	nt	nt
COc1ccccc1CNc1nc(NCc2ccccc2)nc2ccsc12	-0.5	nt	-2.1	nt	nt	nt	nt	nt
COc1ccc(NC(=O)CN2CCN(C3c4ccccc4-c4ccccc43)CC2)cc1	-4.0	20.9	47.2*	5.9	0.5	42.9	-0.2	-15.6
SMILES	CXCR6 block	APJ antag	EBI2 block	CCR6 antagonist	APJ agonist	EBI2 antag conf	EBI2 ag	bGal cs
O=C(N=C1SC2CS(=O)(=O)CC2N1c1ccccc1)C1CCCCC1 (stereo unspecified)	1.8	-9.4	-7.5	8.6	-2.8	nt	nt	nt
CCCCn1c2ccccc2c2nnc(SCCN3CCCCC3)nc21	12.9	-20.7	49.0*	14.8	-0.4	13.1	-2.2	-10.9
CC(=O)Nc1cc(-c2ccc(C(=O)NC3CC3)cc2)cn2c(-c3cccc(C(F)(F)F)c3)cnc12	1.8	nt	20.1	nt	nt	nt	nt	nt
Cc1ccc(SCC2(O)CCN(C(=O)c3ccc(Cl)cc3)CC2)cc1	-8.6	-7.8	47.1*	39.2	1.9	46.2	-1.2	-18.6
O=C(c1ccco1)N1CCN(C(=O)c2ccc(CS(=O)c3ccc(Cl)cc3)o2)CC1 (stereo unspecified)	-0.2	15.6	-8.9	14.1	-6.1	nt	nt	nt
COc1ccc(NC(=O)c2csc(Cc3ccccc3)n2)cc1	-13.2	9.2	40.2*	13.1	2.8	35.2	0.2	-17.2
Cc1ccc(S(=O)(=O)/N=C2\C=C(Nc3cccc(C(=O)O)c3)C(=O)c3ccccc32)cc1	27.4	18.1	-2.3	22.9	-0.3	nt	nt	nt
Cc1cc(C#N)c(C)c(SCc2[nH]nc3c2C(c2ccccc2)C(C#N)=C(N)O3)n1 (stereo unspecified)	7.5	3.8	67.7*	19.8	-1.0	54.8*	-0.2	6.7
CCCN1CCN(S(=O)(=O)c2ccc3c(c2)NC(=O)C(C)C(=O)N3)CC1 (stereo unspecified)	-3.2	13.4	-7.9	1.3	-2.1	nt	nt	nt
Cc1cc(NC(=O)CSc2nc(=O)n(CCCN(C)C)c3c2CCCC3)no1	1.8	14.8	-6.4	13.0	-4.3	nt	nt	nt
CN1CCN(NC(=O)/C=C/c2ccc(Br)cc2)CC1	2.1	5.9	78.1*	1.7	4.9	47.6	-1.0	-9.4
Cc1c(C(=O)NCc2ccc(F)cc2)sc(=O)n1Cc1ccccc1F	8.0	nt	1.3	nt	nt	nt	nt	nt
CC(C)N(C)c1ncnc2c1ncn2[C@H]1CN(Cc2ccccc2)C[C@@H](CO)O1	-6.2	nt	16.2	nt	nt	nt	nt	nt
CCC(CO)Oc1cc(NCc2ccc(C(C)(C)C)cc2)c2ncn(C(C)C)c2c1 (stereo unspecified)	7.7	9.8	0.5	14.8	-0.1	nt	nt	nt
O=C(Cn1nnc(-c2ccccc2)n1)N/N=C/c1cc([N+](=O)[O-])ccc1O	10.2	24.0	55.0*	27.4	-5.7	40.5	0.8	6.1

Screening results: PubChem, Sanford-Burnham Center for Chemical Genomics
